Source: PubChem BioAssay
An excerpt weighted towards active compounds, which were near 3.2% of everything screened.
Apaf-1 inh: inhibitors of human Apaf-1 apoptosome; reconstituted apoptosome caspase-3 activity, DEVD-Rh110 fluorescence; 330,000 tested, 0.71% active; O14727; inhibition, % at 20 µM; active means inhibition of at least 40% at 20 µM;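 further: plate controls were DMSO wells for no effect and DEVD-CHO caspase inhibitor wells for full effect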
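Medium: Hepes buffer, pH 7.5 / System: biochemical Apaf-1 apoptosome reconstitution / Measured by: Rh110 fluorescence, excitation 480 nm, emission 540 nm / Times: compound with Apaf-1, dATP, procaspase-3 30 min, then 50 min reaction, room temperature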
DSG3 Ab inh: blocks pemphigus antibody binding to human desmoglein-3; DSG3-coupled beads, scFv-anti-DSG3-GFP binding, flow cytometry; active compounds read low; 310,000 tested, 0.48% active; P32926; binding (percent of control), % at 10 µM;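 active means binding more than 3 SD below its plate's average and above zero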;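 further: hits lower antibody fragment binding to DSG3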
UBC13 polyUb: inhibitors of human UBC13 polyubiquitin chain formation. 330,000 tested, 0.47% active. TR-FRET. inhibition, % at 20 µM; in the data active means inhibition above about 45%, passing the limit was not always enough
MEKK2wt PB1 HTS: raises or lowers MEK5 binding to wildtype human MEKK2 PB1 domain. Q9Y2U5. bead flow cytometry, Alexa488-MEK5 binding to MEKK2 WT; actives lie on both sides. binding response (% of control), % at 10 µM. 290,000 tested, 1.1% active. AID 1531; in the data active means binding response below about 67% or above about 130%
MEKK3 PB1 HTS: modulators (inhibitors or enhancers) of MEK5 binding to human MEKK3 PB1 domain; 290,000 tested, 1.4% active; Q99759; AID 1529; bead-based flow cytometry, Alexa488-MEK5 binding to MEKK3; actives lie on both sides; 0 = blocked by unlabeled MEK5, 100 = vehicle; binding response (% of control), % at 10 µM;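 active means binding response more than 3 SD above or below the average of its plate-row segment, actives on both sides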;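 further: Alexa488 bead fluorescence after subtracting the streptavidin-only scavenger bead signal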
MEKK2mut PB1 HTS: signal of MEK5 binding to mutant human MEKK2 PB1 domain; bead flow cytometry, Alexa488-MEK5 binding to MEKK2 mutant; percent response, % at 10 µM; 290,000 tested, 0.35% active; in the data active means percent response above about 24%, passing the limit was not always enough
Apaf-1 inh conf: Apaf-1 inhibition, single-dose confirmed; shares compounds with Apaf-1 inh; reconstituted apoptosome, caspase-3 DEVD-Rh110 fluorescence; inhibition, % at 20 µM; 1,800 tested, 25% active; AID 504614;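 active means mean inhibition of at least 40% at 20 µM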;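 further: plate controls were DMSO wells for no effect and DEVD-CHO caspase inhibitor control wells for full effect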
Rh110 interf inh: counter-screen for Apaf-1 inhibitors: fluorescence interference | activation (fluorescence interference), % at 20 µM | shares compounds with Apaf-1 inh | AID 504615 | 1,800 tested, under 10 active | Rh110 fluorescence interference, quenched caspase reaction;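 active means signal rise of 40% or more at 20 µM, treated as a fluorescence artifact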
Apaf1 inh interf: shows fluorescence interference in the Apaf-1 inhibitor assay format. shares compounds with Apaf-1 inh. fluorescence interference counterscreen, Apaf-1 assay format. IC50, µM. 460 tested, under 10 active; call rule not given here
Numbers without * were called inactive; ? = inconclusive; nt = no result shown.

SMILES	Apaf-1 inh	DSG3 Ab inh	UBC13 polyUb	MEKK2wt PB1 HTS	MEKK3 PB1 HTS	MEKK2mut PB1 HTS	Apaf-1 inh conf	Rh110 interf inh	others
O=C(/C=C/c1ccc(O)cc1)c1ccc(NC2=C(N3CCCCC3)C(=O)c3ccccc3C2=O)cc1	76*	121	-65	69	74	-12	95*	0	Apaf1 inh interf=>100
CN1C(C(=O)NCC2CC2)CC2Cn3c(nc4cc5ccccc5cc43)C21 (stereo unspecified)	41*	141	4	99	100	-2	10	-2
COc1cc2sc3cc(NCC[C@@H]4CCCN4C)ccc3c(=O)c2cc1OC	55*	114	45	nt	nt	nt	23	14
c1ccc(-c2sc3ccccc3c2-c2ccc(OCCN3CCOCC3)cc2)cc1	24	105	31	nt	nt	nt	nt	nt
Cc1cn([C@H]2C[C@H](O)[C@@H](CNCc3cnc(N4CCOCC4)s3)O2)c(=O)[nH]c1=O	nt	111	nt	nt	nt	nt	nt	nt
N#Cc1c(NC(=O)c2ccc(Br)o2)n(-c2ccccc2)c2nc3ccccc3nc12	96*	88	-28	91	94	-5	87*	-3	Apaf1 inh interf=>100
O=C(NNc1cc(N2CCCC2)nc(N2CCCC2)n1)c1ccc([N+](=O)[O-])cc1	98*	99	-73	91	89	-5	76*	8	Apaf1 inh interf=>100
O=S(=O)(c1ccc(Br)cc1)N1CCN(c2ccc3nnc(-c4ccccc4)n3n2)CC1	41*	96	35	108	116	9	55*	12	Apaf1 inh interf=>100
CCN(c1ccccc1)c1cc2ccccc2c(=O)[nH]1	96*	96	-26	97	101	-5	59*	5	Apaf1 inh interf=>100
Cc1cc(C)c2sc(N(CCN(C)C)C(=O)CCS(=O)(=O)c3ccccc3)nc2c1	53*	104	-1	114	108	11	7	7
COc1ccc(C(C)=O)cc1COc1cc(C)c(Cl)c(C)c1	-4	94	7	104	99	-4	nt	nt
COCCNC(=S)NN=C1CCC(c2ccccc2)CC1 (stereo unspecified)	-13	117	12	95	100	-4	nt	nt
CCN1CCN(c2cc(C)c3cc(NC(=O)c4cnccn4)ccc3n2)CC1	10	102	-9	119	100	19	nt	nt
COc1cccc(CSc2nccn2C)c1	-2	112	1	104	103	3	nt	nt
CC(C)(C)c1cc(C(=O)N/N=C/c2ccc(-c3ccccc3[N+](=O)[O-])o2)n[nH]1	42*	107	-38	104	100	2	16	-3
COc1ccc(-c2sc3cc4c(cc3c2-c2ccc(OCCN3CCOCC3)cc2)OCO4)cc1	14	98	?	nt	nt	nt	nt	nt
C/C(NCCc1ccc(O)cc1)=C1/CCOC1=O	nt	101	nt	nt	nt	nt	nt	nt
COc1ccc(-c2cn[nH]c2-c2ccc(OCc3ccc(F)cc3)cc2O)cc1OC	-2	104	6	100	102	-9	nt	nt
CC1CCCN(C2=C(NS(=O)(=O)c3ccc(Br)cc3)C(=O)c3ccccc3C2=O)C1 (stereo unspecified)	51*	99	-49	96	101	-2	31	-2
CCc1ccc(S(=O)(=O)/N=C2\C=C(NS(=O)(=O)c3ccccc3)C(=O)c3ccccc32)cc1	57*	49*	-72	98	97	1	51*	2	Apaf1 inh interf=>100
CCOC(=O)C1CCCN(C(=O)c2cccc(S(=O)(=O)N(C)c3c(C)n(C)n(-c4ccccc4)c3=O)c2)C1 (stereo unspecified)	49*	114	26	101	102	2	33	7
Cc1ccc(C(C[N+](=O)[O-])c2c(C)[nH]n(-c3ccccc3)c2=O)cc1 (stereo unspecified)	93*	112	-18	102	102	3	44*	1	Apaf1 inh interf=>100
Oc1ccc(N=Cc2ccc(OCc3ccccc3)cc2)cc1	93*	99	-5	98	101	-3	17	-4
CCOC(=O)N1CCN(C(=O)c2ccc3c(c2)sc2nc(-c4ccccc4)cn23)CC1	-1	98	6	106	103	4	nt	nt
CCCn1c2ccc(C)cc2c2n[nH]c(=S)nc21	5	105	-17	105	106	9	nt	nt
